pIC50: −log10 of the molar value.
Columns and labels:
A549 = assay: Cytotoxicity against human A549 cells after 24 hrs by MTT assay; assay type: functional, cell-based; details: A549, 24 h
Outline: (§1)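 Exponentially growing cells were seeded at 10⁴ cells/well and allowed to attach for 24 h. Compounds were dissolved in 0.1% DMSO, diluted in medium and added across 1–100 for 24 h; controls received medium with 0.1% DMSO. MTT (1 mg/mL) was added for 4 h at 37 °C, formazan was solubilised in DMSO and A540 read. Assays were run in triplicate, with % cytotoxicity calculated from control-, blank- and test-well absorbances.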

MCF7 [1] = assay: Cytotoxicity against human MCF7 cells after 24 hrs by MTT assay; assay type: functional, cell-based; details: for pIC50: MCF7, 24 h; outline: as §1
[2] = Cytotoxicity against mouse EAC cells after 24 hrs by MTT assay; assay type: functional, cell-based; details: Ehrlich
Outline: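 Mouse Ehrlich ascites tumour cells were given at least one in vitro passage before use, then plated at 10⁴ cells/well with 24 h attachment. Compounds in 0.1% DMSO/medium were tested at 1–100 for 24 h against vehicle controls. MTT (1 mg/mL) was applied for 4 h at 37 °C, formazan dissolved in DMSO and A540 read. Done in triplicate; % cytotoxicity was taken relative to control and blank absorbances.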

MCF7 [3] = assay: Cytotoxicity against human MCF7 cells after 48 hrs by MTT assay; assay type: functional, cell-based; details: MCF7, 48 h
Outline: (§2)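 Time-course MTT: MCF-7 cells were seeded at 5 × 10³ cells/well and exposed to compounds at 1–50. % cytotoxicity and IC50 were determined at 24, 48 and 72 h using MTT read-out at 540 nm. Each experiment was performed independently three times and reported as mean ± SD.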

MCF7 [4] = assay: Cytotoxicity against human MCF7 cells at 1 to 50 uM by MTT assay; assay type: functional, cell-based; details: TDE = time-dependent effect; outline: as §2
MCF7 [5] = assay: Cytotoxicity against human MCF7 cells after 72 hrs by MTT assay; assay type: functional, cell-based; details: MCF7, 72 h; outline: as §2
MCF7 [6] = assay: Ratio of IC50 for human MCF7 cells after 24 hrs to IC50 for human MCF7 cells after 48 hrs by MTT assay; assay type: functional
Outline: (§3)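 MCF-7 cells at 5 × 10³ cells/well were treated with compounds at 1–50, and MTT IC50 values were determined at 24, 48 and 72 h (three independent experiments, mean ± SD). The fold reduction is the 24 h IC50 divided by the 48 h or 72 h IC50.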

MCF7 [7] = assay: Ratio of IC50 for human MCF7 cells after 24 hrs to IC50 for human MCF7 cells after 72 hrs by MTT assay; assay type: functional; outline: as §3

Cn1nc(-c2ccc(C(F)(F)F)cc2)cc1-c1nnc(SCCOc2ccccc2F)o1
pIC50 (A549): 4.17
pIC50 (MCF7 [1]): 4.48
pIC50 [2]: 4.45

Cn1nc(-c2nnc(SCc3cccc([N+](=O)[O-])c3)o2)cc1-c1ccc(C(F)(F)F)cc1
pIC50 (MCF7 [1]): < 4.00
pIC50 [2]: < 4.00

Cn1nc(-c2nnc(SCc3cccc(Cl)c3Cl)o2)cc1-c1ccc(C(F)(F)F)cc1
pIC50 (A549): 4.27
pIC50 (MCF7 [1]): 4.49
pIC50 [2]: 4.43

Cn1nc(-c2nnc(SCc3ccc(Cl)cc3F)o2)cc1-c1ccc(C(F)(F)F)cc1
pIC50 (A549): 4.32
Activity (MCF7 [1]): Dose-dependent effect
pIC50 (MCF7 [1]): 4.74
pIC50 (MCF7 [3]): 4.91
Activity (MCF7 [4]): tde
pIC50 [2]: 4.58
pIC50 (MCF7 [5]): 5.01

Cn1nc(-c2ccc(C(F)(F)F)cc2)cc1-c1nnc(S)o1
pIC50 (MCF7 [1]): < 4.00
pIC50 [2]: 4.12

Cn1nc(-c2nnc(SCCOc3ccccc3F)o2)cc1-c1ccc(C(F)(F)F)cc1
pIC50 (A549): 4.32
Activity (MCF7 [1]): Dose-dependent effect
pIC50 (MCF7 [1]): 4.64
pIC50 (MCF7 [3]): 4.72
Activity (MCF7 [4]): tde
pIC50 [2]: 4.60
pIC50 (MCF7 [5]): 4.85

Cn1nc(-c2ccc(C(F)(F)F)cc2)cc1-c1nnc(SCc2cccc(Cl)c2Cl)o1
pIC50 (A549): 4.07
pIC50 (MCF7 [1]): 4.22
pIC50 [2]: 4.25

Cn1nc(-c2nnc(SCc3ccc(Cl)c(Cl)c3)o2)cc1-c1ccc(C(F)(F)F)cc1
pIC50 (A549): 4.35
pIC50 (MCF7 [1]): 4.57
pIC50 [2]: 4.33

COc1cccc2c1C(=O)c1c(O)c3c(c(O)c1C2=O)C[C@@](O)(C(=O)CO)C[C@@H]3O[C@H]1C[C@H](N)[C@H](O)[C@H](C)O1 [DOXORUBICIN]
pIC50 (A549): 5.48

Cn1nc(-c2nnc(SCc3ccc(C(F)(F)F)cc3)o2)cc1-c1ccc(C(F)(F)F)cc1
Ratio IC50 (MCF7 [6]): 1.75
pIC50 (A549): 4.53
Activity (MCF7 [1]): Dose-dependent effect
pIC50 (MCF7 [1]): 4.81
Ratio IC50 (MCF7 [7]): 2.96
pIC50 (MCF7 [3]): 5.05
Activity (MCF7 [4]): tde
pIC50 [2]: 4.69
pIC50 (MCF7 [5]): 5.28

Cn1nc(-c2ccc(C(F)(F)F)cc2)cc1-c1nnc(SCc2ccc(C(F)(F)F)cc2)o1
pIC50 (A549): 4.40
pIC50 (MCF7 [1]): 4.57
pIC50 [2]: 4.56

Cn1nc(-c2nnc(SCCc3ccc(F)cc3)o2)cc1-c1ccc(C(F)(F)F)cc1
pIC50 (A549): 4.41
Activity (MCF7 [1]): Dose-dependent effect
pIC50 (MCF7 [1]): 4.60
pIC50 (MCF7 [3]): 4.68
Activity (MCF7 [4]): tde
pIC50 [2]: 4.53
pIC50 (MCF7 [5]): 4.74

Cn1nc(-c2ccc(C(F)(F)F)cc2)cc1-c1nnc(SCCc2ccc(F)cc2)o1
pIC50 (A549): 4.07
pIC50 (MCF7 [1]): 4.34
pIC50 [2]: 4.40

Cn1nc(-c2ccc(C(F)(F)F)cc2)cc1-c1nnc(SCc2cccc([N+](=O)[O-])c2)o1
pIC50 (MCF7 [1]): < 4.00
pIC50 [2]: < 4.00

Cn1nc(-c2nnc(SCc3c(F)cccc3F)o2)cc1-c1ccc(C(F)(F)F)cc1
pIC50 (A549): 4.42
Activity (MCF7 [1]): Dose-dependent effect
pIC50 (MCF7 [1]): 4.58
pIC50 (MCF7 [3]): 4.69
Activity (MCF7 [4]): tde
pIC50 [2]: 4.55
pIC50 (MCF7 [5]): 4.79

Cn1nc(-c2ccc(C(F)(F)F)cc2)cc1-c1nnc(SCc2c(F)cccc2F)o1
pIC50 (A549): 4.14
pIC50 (MCF7 [1]): 4.34
pIC50 [2]: 4.41

Cn1nc(-c2nnc(S)o2)cc1-c1ccc(C(F)(F)F)cc1
pIC50 (MCF7 [1]): < 4.00
pIC50 [2]: 4.17
